Measurements gathered from unrelated publications.
Each line is one published result; the experiments were not run side by side.
Target: Inhibitor of nuclear factor kappa-B kinase subunit epsilon (IKBKE, Homo sapiens, UniProt Q14164)
One construct used (Q14164 1-716): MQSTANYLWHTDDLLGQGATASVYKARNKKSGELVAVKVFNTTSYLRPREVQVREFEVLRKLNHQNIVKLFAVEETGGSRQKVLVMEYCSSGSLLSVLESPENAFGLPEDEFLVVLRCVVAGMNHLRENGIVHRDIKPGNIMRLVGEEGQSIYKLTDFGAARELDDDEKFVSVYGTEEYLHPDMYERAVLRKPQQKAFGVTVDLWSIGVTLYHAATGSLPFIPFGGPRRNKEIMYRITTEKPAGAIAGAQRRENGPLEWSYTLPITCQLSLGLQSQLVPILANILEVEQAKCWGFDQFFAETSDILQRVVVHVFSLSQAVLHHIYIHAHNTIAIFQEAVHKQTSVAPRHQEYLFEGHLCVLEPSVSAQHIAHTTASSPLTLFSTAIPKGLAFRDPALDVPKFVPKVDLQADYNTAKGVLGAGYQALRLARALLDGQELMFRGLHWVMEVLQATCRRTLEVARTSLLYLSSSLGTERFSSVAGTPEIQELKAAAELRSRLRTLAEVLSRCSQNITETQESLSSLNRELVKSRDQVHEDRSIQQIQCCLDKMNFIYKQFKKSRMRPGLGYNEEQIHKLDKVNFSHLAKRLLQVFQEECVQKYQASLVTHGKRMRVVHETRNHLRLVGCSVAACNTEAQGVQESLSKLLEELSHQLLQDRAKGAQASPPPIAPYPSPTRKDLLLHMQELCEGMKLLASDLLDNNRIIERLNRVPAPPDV

| SMILES | assay | conditions | quantity | result |
| --- | --- | --- | --- | --- |
| C[C@H](NC(=O)c1cnc2n1[C@](C)(Cc1ccc(C#N)cc1)C(=O)N2c1cc(Cl)c(F)c(Cl)c1)C(=O)NC1(c2ccccn2)CC1 | cell-free assay, competition with immobilised ligand | 1 µM | remaining binding | 89% |
| CCN(CC)CCNC(=O)c1c(C)[nH]c(/C=C2\C(=O)Nc3ccc(F)cc32)c1C | cell-free assay | 0.5 µM | remaining signal | 45.6% |
| Cc1nn(CC(F)(F)F)cc1Nc1nccc(NCc2ccc(S(N)(=O)=O)cc2)n1 | enzyme activity, inhibitor, radiometric | 1 µM | remaining activity | 73% |
| Cc1ccc(NC(=O)c2ccc(C)c(C(F)(F)F)c2)cc1C#Cc1nn(C2CCC(O)CC2)c2ncnc(N)c12 (stereo not shown) | cell-free assay | 10 µM | remaining signal | 94% |
| c1cc(CN2CCOCC2)cc(Nc2nccc(NCCc3cnc[nH]3)n2)c1 | enzyme activity, inhibitor, radiometric | 1 µM | remaining activity | 80% |
| CCC(=O)N[C@H]1CC[C@@H](C(=O)N(C)c2ccc(-c3nc4ccccc4o3)cc2)C1 | cell-free assay, competition with immobilised ligand | 1 µM | remaining binding | 52% |
| Cc1ccc(C(=O)NCc2ccsc2)cc1C#Cc1cn(C(C)C)c2ncnc(N)c12 | enzyme activity, inhibitor | 1 µM | activity vs control | 104% |
| Cc1nn(CC(F)(F)F)cc1Nc1ncc(Br)c(NCCCNC(=O)C2CCC2)n1 | enzyme activity, inhibitor, radiometric | 1 µM | remaining activity | 1% |
| CCCS(=O)(=O)Nc1ccc(F)c(C(=O)c2c[nH]c3ncc(-c4ccc(Cl)cc4)cc23)c1F | enzyme activity, inhibitor | 1 µM | inhibition | < 10% |
| O=c1nc(-c2ccccn2)sc2ccccc12 | binding, competition with immobilised ligand | 1 µM | remaining binding | 100% |
| Cc1nn(CC(F)(F)F)cc1Nc1nccc(NCCCNC(=O)C2CCC2)n1 | enzyme activity, inhibitor, radiometric | 1 µM | remaining activity | 63% |
| Cc1noc([C@H]2C[C@@H](c3ccc(C(F)(F)F)cc3)CN(C(=O)N3CCS(=O)(=O)C3)C2)n1 | cell-free assay, competition with immobilised ligand | 1 µM | remaining binding | 100% |
| Cc1nn(CC(F)(F)F)cc1Nc1nccc(NCCc2cnc[nH]2)n1 | enzyme activity, inhibitor, radiometric | 1 µM | remaining activity | 83% |
| N#CCCc1ccc2c(c1)-c1[nH]c3ccc([N+](=O)[O-])cc3c1CC(=O)N2 | cell-free assay | 0.5 µM | remaining signal | 89.2% |
| NS(=O)(=O)c1ccc(CNc2nc(Nc3cccc(NC(=O)N4CCCC4)c3)ncc2C2CC2)cc1 | enzyme activity, inhibitor, radiometric | 1 µM | remaining activity | 52% |
| COc1cc2ncnc(Nc3ccc(Oc4ccccc4)cc3C)c2cc1OC | enzyme activity, inhibitor | 1 µM | inhibition | 5% |
| Cc1c[nH]c2nccc(Oc3c(F)cc(Nc4cc(Cl)nc(N)n4)cc3F)c12 | cell-free assay, competition with immobilised ligand | 0.1 µM | remaining binding | 93% |
| COc1ccnn2ncc(-c3ccnc(N(C)C)n3)c12 | binding | 1 µM | remaining binding | 94% |
| O=C1c2ccccc2-c2n[nH]c3cccc1c23 | enzyme activity, inhibitor | 0.5 µM | activity vs control | 88.9% |
| Cc1c(NC(=O)c2cc(C(N)=O)nc3cc(F)ccc23)c(C(F)(F)F)nn1Cc1ccc(C#N)cc1 | cell-free assay, competition with immobilised ligand | 1 µM | remaining binding | 75% |
| Cc1nn(CC(F)(F)F)cc1Nc1ncc(C2CC2)c(NCc2ccc(S(N)(=O)=O)cc2)n1 | enzyme activity, inhibitor, radiometric | 1 µM | remaining activity | 43% |
| COc1cc2c(N3CCN(C(=O)Nc4ccc(OC(C)C)cc4)CC3)ncnc2cc1OCCCN1CCCCC1 | cell-free assay | 0.5 µM | remaining signal | 96.2% |
